Calls of active or inactive are those of the source. The rule behind the calls is not given here.
Key:
Mus musculus [1] = test: Compound was evaluated for the dose required for protection against MES-induced seizures after 4 hours of intraperitoneal administration; Inactive; assay type: functional, organism-based
Mus musculus [2] = test: Compound was evaluated for the dose required for protection against scMET-induced seizures after 4 hours of intraperitoneal administration; Inactive; assay type: functional, organism-based
[3] = Compound at the dose 10 mg/kg administered intraperitoneally was evaluated for the excretion rate in rats in 7 days through feces; assay type: ADME, organism-based; design: dose 10 mg/kg, route intraperitoneal; details: rat, faeces, ip, read-out: Excretion
In short: (§1)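 Male Wistar rats (150–330 g) in individual metabolic cages received [14C] compound 10 mg/kg ip in propylene glycol (5 mL/kg), n=4. Urine and feces were collected for 7 days. Urine was diluted with EtOH and counted directly. Fecal EtOH homogenates were dried, combusted and counted as trapped 14CO2.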

[4] = Compound at the dose 10 mg/kg administered intraperitoneally was evaluated for the excretion rate in rats in 7 days through urine; assay type: ADME, organism-based; design: dose 10 mg/kg, route intraperitoneal; details: rat, ip, read-out: Excretion; in short: as §1
[5] = Compound was evaluated for the cumulative excretion rate in rats at the dose 10 mg/kg, intraperitoneally for 18 days through feces; assay type: ADME, organism-based; design: dose 10 mg/kg, route intraperitoneal; details: rat, faeces, ip, read-out: Excretion
In short: (§2)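 Four male Wistar rats were dosed with [14C] compound at 10 mg/kg ip in propylene glycol (5 mL/kg). Urine and feces were collected at 3-day intervals for 18 days. Fecal EtOH homogenates were combusted and counted. Daily fecal rate for the 0–3 day interval was corrected for gastrointestinal transit time (about 18 h).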

[6] = Compound was evaluated for the cumulative excretion rate in rats at the dose 10 mg/kg, intraperitoneally for 18 days through urine; assay type: ADME, organism-based; design: dose 10 mg/kg, route intraperitoneal; details: rat, ip, read-out: Excretion; in short: as §2
[7] = Compound was evaluated for the in rats after the dose of 5 mg/kg intravenously, at the dose 4 hour biliary excretion; assay type: ADME, organism-based; design: dose 5 mg/kg, route intravenous; details: rat, bile, iv, read-out: Excretion
In short: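 Three male rats with jugular cannulae, body temperature held at 37–38 °C, received [14C] compound 5 mg/kg by 3–5 min infusion in propylene glycol–ethanol–0.1 N NaOH (4:1:5, 1 mL/kg). Bile was collected in two 30-min periods, then hourly up to 4 h, and counted. Bile volume was also determined.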

Rattus norvegicus = test: excretion rate in rats after the dose of 5 mg/kg intravenously, at the dose 4 hour Rate of biliary excretion; 0.06-0.15%/h; assay type: ADME, organism-based, Bile; design: dose 5 mg/kg, route intravenous; details: in vivo, iv
[8] = Compound was evaluated for the average apparent volume of distribution when administered through intravenous route; assay type: ADME, organism-based; details: in vivo, read-out: Vd app
In short: (§3)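 Male Wistar rats under pentobarbital (25 mg/kg ip) received [14C] compound 5 mg/kg iv in propylene glycol–0.1 N NaOH (1:1). Dosing was by jugular infusion, or by tail vein for later time points.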

[9] = Compound was evaluated for the Brain levels at 24 h in the Swiss webster mouse when administered at the […]; assay type: ADME, organism-based; details: read-out: Plasma level
In short: (§4)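 Swiss Webster mice (20–30 g) received [14C] compound 10 mg/kg ip. Four animals were killed at each of 12, 18, 24, 36, 48 and 72 h. Radioactivity was measured in plasma and brain, and the plasma elimination half-life was derived from these levels.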

[10] = Compound was evaluated for the average plasma levels at 24 hours, after administration of intraperitoneal route; assay type: ADME; details: ip, read-out: Plasma level
In short: (§5)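 Male Wistar rats were given [14C] compound 5 mg/kg ip in propylene glycol (2 mL/kg). Blood was taken by cardiac puncture under ether at 1, 2, 3, 5 and 7 days, six rats per time point. Plasma 14C was counted to give the β-phase elimination half-life and plasma levels.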

[11] = Compound was evaluated for the average plasma levels at 24 hours, after administration of intravenous route; assay type: ADME; details: read-out: Plasma level; in short: as §3
[12] = Compound was evaluated for the plasma level at 18 hr in the Swiss webster mouse when administered at the […]; assay type: ADME; details: read-out: Plasma level; in short: as §4
[13] = Compound was evaluated for the biological half life in rats after a dose of 5 mg/kg given intraperitoneal route; assay type: ADME, organism-based; design: dose 5 mg/kg, route intraperitoneal; details: rat, in vivo, ip; in short: as §5
[14] = Compound was evaluated for the biological half life in rats after a dose of 5 mg/kg given intravenous route; assay type: ADME, organism-based; design: dose 5 mg/kg, route intravenous; details: rat, in vivo; in short: as §3
[15] = Compound was evaluated for the plasma biological half life in the Swiss webster mouse when administered at the […]; assay type: ADME, organism-based; in short: as §4
[16] = Compound was evaluated for the toxicity in mouse on 7 th day when administered through Oral route; assay type: organism-based; details: in vivo
In short: (§6)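 Male Swiss Webster mice (20–40 g) dosed in propylene glycol (10–20 mL/kg), ip at 10, 20, 50, 100 and 200 mg/kg or po at 100 and 200 mg/kg. Ten mice per dose level, observed for toxicity for 1 week. LD50 taken at 7 days.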

[17] = Compound was evaluated for the toxicity in mouse on 7 th day when administered through intraperitoneal route; assay type: organism-based; details: in vivo, ip; in short: as §6
Mus musculus [18] = test: Time to first twitch in intravenous pentylenetetrazole test in mice at 100 mg/kg for 30 h time of test; assay type: functional
In short: (§7)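 Carworth Farm No. 1 mice (average 20 g) were dosed ip. At set times afterwards, 0.5% pentylenetetrazol in heparinized saline was infused into the tail vein at 0.34 mL/min. Time to first twitch was recorded in individual mice, with observation to 240 s.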

Mus musculus [19] = test: Time to first twitch in intravenous pentylenetetrazole test in mice at 100 mg/kg for 48 hr time of test; assay type: functional; in short: as §7
Mus musculus [20] = test: Time to first twitch in intravenous pentylenetetrazole test in mice at 100 mg/kg for 72 hr time of test; assay type: functional; in short: as §7
Mus musculus [21] = test: Time to first twitch in intravenous pentylenetetrazole test in mice at 100 mg/kg for 96 hr time of test; assay type: functional; in short: as §7
Mus musculus [22] = test: Time to first twitch in intravenous pentylenetetrazole test in mice at 1000 mg/kg for 24 hr time of test; assay type: functional; in short: as §7
Mus musculus [23] = test: Time to first twitch in intravenous pentylenetetrazole test in mice at 150 mg/kg for 30 hr time of test; assay type: functional; in short: as §7
Mus musculus [24] = test: Time to first twitch in intravenous pentylenetetrazole test in mice at 150 mg/kg for 48 hr time of test; assay type: functional; in short: as §7
Mus musculus [25] = test: Time to first twitch in intravenous pentylenetetrazole test in mice at 150 mg/kg for 72 h time of test; assay type: functional; in short: as §7
Mus musculus [26] = test: Compound was evaluated for the neurotoxicity after intraperitoneal administration at 24 hours; assay type: organism-based; details: in vivo, ip
In short: (§8)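 Rotarod ataxia test in Carworth Farm No. 1 mice, run by the ADD program. Dosed ip in aqueous 30% PEG 400. Neurological deficit scored at 24 and 48 h after doses up to 1000 mg/kg.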

Mus musculus [27] = test: Compound was evaluated for the neurotoxicity after intraperitoneal administration at 48 hours; assay type: organism-based; details: in vivo, ip; in short: as §8
Mus musculus [28] = test: Time to first twitch in intravenous pentylenetetrazole test in mice at 150 mg/kg for 96 hr time of test; assay type: functional; in short: as §7
Mus musculus [29] = test: Time to first twitch in intravenous pentylenetetrazole test in mice at 200 mg/kg for 30 h time of test; assay type: functional; in short: as §7
Mus musculus [30] = test: Time to first twitch in intravenous pentylenetetrazole test in mice at 200 mg/kg for 48 hr time of test; assay type: functional; in short: as §7
Mus musculus [31] = test: Time to first twitch in intravenous pentylenetetrazole test in mice at 200 mg/kg for 72 hr time of test; assay type: functional; in short: as §7
Mus musculus [32] = test: Time to first twitch in intravenous pentylenetetrazole test in mice at 200 mg/kg for 96 hr time of test; assay type: functional; in short: as §7
Mus musculus [33] = test: Time to first twitch in intravenous pentylenetetrazole test in mice at 300 mg/kg for 30 hr time of test; assay type: functional; in short: as §7
Mus musculus [34] = test: Time to first twitch in intravenous pentylenetetrazole test in mice at 300 mg/kg for 48 hr time of test; assay type: functional; in short: as §7
Mus musculus [35] = test: Time to first twitch in intravenous pentylenetetrazole test in mice at 300 mg/kg for 72 h time of test; assay type: functional; in short: as §7
Mus musculus [36] = test: Time to first twitch in intravenous pentylenetetrazole test in mice at 500 mg/kg for 24 hr time of test; assay type: functional
In short: (§9)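 Carworth Farm no. 1 mice (av wt 20 g) given the compound ip; at the designated time afterwards, 0.5% pentylenetetrazol in heparinized saline was infused into the tail vein at 0.34 mL/min. Time to first twitch (minimal excitation) was recorded for individual mice, observed up to 240 s.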

Mus musculus [37] = test: Time to first twitch in intravenous pentylenetetrazole test in mice at 500 mg/kg for 48 hr time of test; assay type: functional; in short: as §9
Mus musculus [38] = test: Time to first twitch in intravenous pentylenetetrazole test in mice at 750 mg/kg for 24 hr time of test; assay type: functional; in short: as §9
Mus musculus [39] = test: Time to first twitch in intravenous pentylenetetrazole test in mice at 750 mg/kg for 48 hr time of test; assay type: functional; in short: as §9
[40] = Compound was evaluated for the tissue levels after 1 hour of administration of 5 mg/kg through intravenous route, the given data is tissue/plasma ratios red cells; assay type: ADME, organism-based; design: dose 5 mg/kg, route intravenous
In short: (§10)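 Anesthetized male Wistar rats received [14C] compound 5 mg/kg by slow jugular infusion in propylene glycol–0.1 N NaOH (1:1). Tissues were taken at 1 h, four per group, rinsed, blotted and weighed. Fat, muscle and red cells were combusted directly, other organs after EtOH homogenization. Tissue/plasma 14C ratios were computed.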

[41] = Compound was evaluated for the tissue levels after 1 hour of administration of 5 mg/kg through intravenous route, the given data is tissue/plasma ratios Muscle; assay type: ADME, organism-based; design: dose 5 mg/kg, route intravenous; in short: as §10
[42] = Compound was evaluated for the tissue levels after 1 hour of administration of 5 mg/kg through intravenous route, the given data is tissue/plasma ratios brain; assay type: ADME, organism-based; design: dose 5 mg/kg, route intravenous; in short: as §10
[43] = Compound was evaluated for the tissue levels after 1 hour of administration of 5 mg/kg through intravenous route, the given data is tissue/plasma ratios gastrointestinal tract; assay type: ADME, organism-based; design: dose 5 mg/kg, route intravenous; in short: as §10
[44] = Compound was evaluated for the tissue levels after 1 hour of administration of 5 mg/kg through intravenous route, the given data is tissue/plasma ratios heart; assay type: ADME, organism-based; design: dose 5 mg/kg, route intravenous; in short: as §10
[45] = Compound was evaluated for the tissue levels after 1 hour of administration of 5 mg/kg through intravenous route, the given data is tissue/plasma ratios kidneys; assay type: ADME, organism-based, Kidney; design: dose 5 mg/kg, route intravenous; in short: as §10
[46] = Compound was evaluated for the tissue levels after 1 hour of administration of 5 mg/kg through intravenous route, the given data is tissue/plasma ratios liver; assay type: ADME, organism-based; design: dose 5 mg/kg, route intravenous; in short: as §10
[47] = Compound was evaluated for the tissue levels after 1 hour of administration of 5 mg/kg through intravenous route, the given data is tissue/plasma ratios lungs; assay type: ADME, organism-based; design: dose 5 mg/kg, route intravenous; in short: as §10
[48] = Compound was evaluated for the biological half life of elimination in feces; assay type: ADME, tissue-based; details: faeces

Cc1cccc(C2(c3cccc(C(F)(F)F)c3)NC(=O)NC2=O)c1 (stereo in doubt; 9)
Activity (Mus musculus [1]): inactive
Activity (Mus musculus [2]): inactive

O=C1NC(=O)C(c2ccc(C(F)(F)F)cc2)(c2ccc(C(F)(F)F)cc2)N1
dose excreted at 168 h [3]: 67%
dose excreted at 168 h [4]: 0.3%
dose excreted at 432 h [5]: 94%
dose excreted at 432 h [6]: 0.25%
dose excreted at 4 h [7]: 0.5%
Excretion rate (Rattus norvegicus): 0.15
Vd [8]: 0.42 L/kg
concentration at 24 h [9]: 3.5 µg/mL
concentration at 24 h [10]: 11 µg/mL
concentration at 24 h [11]: 9.4 µg/mL
concentration at 18 h [12]: 27 µg/mL
half-life [13]: 71.7 h
half-life [14]: 66.7 h
half-life [15]: 115 h
LD50 at 7 days [16]: 100 mg/kg
LD50 at 7 days [17]: 40 mg/kg
Time (Mus musculus [18]): 23.1 s
Time (Mus musculus [19]): 24.3 s
Time (Mus musculus [20]): 27.1 s
Time (Mus musculus [21]): 27.5 s
Time (Mus musculus [22]): 25.5 s
Time (Mus musculus [23]): 28.6 s
Time (Mus musculus [24]): 26.7 s
Time (Mus musculus [25]): 24.1 s
Toxic dose (Mus musculus [26]): 750 mg/kg
Toxic dose (Mus musculus [27]): 1000 mg/kg
Time (Mus musculus [28]): 23.4 s
Time (Mus musculus [29]): 29.6 s
Time (Mus musculus [30]): 24.5 s
Time (Mus musculus [31]): 23.6 s
Time (Mus musculus [32]): 34.5 s
Time (Mus musculus [33]): 22 s
Time (Mus musculus [34]): 32.4 s
Time (Mus musculus [35]): 24.9 s
Time (Mus musculus [36]): 27.3 s
Time (Mus musculus [37]): 28.7 s
Time (Mus musculus [38]): 26.6 s
Time (Mus musculus [39]): 71 s
Kp at 1 h [40]: 0.12
Kp at 1 h [41]: 0.41
Kp at 1 h [42]: 0.14
Kp at 1 h [43]: 0.48
Kp at 1 h [44]: 0.66
Kp at 1 h [45]: 0.61
Kp at 1 h [46]: 0.96
Kp at 1 h [47]: 0.62
half-life [48]: 93.6 h
